From ChEMBL document CHEMBL1155079, “N-Hydroxypyrazolyl glycine derivatives as selective N-methyl-D-aspartic acid receptor ligands” (J Med Chem, 2008) come the findings set out here.

The structures appear in SMILES notation. Active and inactive are the calls of the source. No cut-off for these calls is given here. A value given as a limit tells only on which side of the number the result lay.

Experiment [1] in a line: Displacement of [3H]AMPA from AMPA receptor in rat cortical synaptosome. It is filed as tissue-based, Brain. The method in brief: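 Binding to rat cortical synaptosome membranes using 5 nM [3H]AMPA (45.5 Ci/mmol) as radioligand.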
Experiment [2] addresses Glutamate NMDA receptor; Grin1/Grin2a (Rattus norvegicus, UniProt P35439+Q00959). As to the kind of experiment: (§1) Activity at rat recombinant NR1/NR2A receptor expressed in Xenopus oocytes assessed as effect on glutamate-induced current by two voltage clamp electrophysiology. Type of experiment: cell-based, Oocyte. The method in brief:
(§2)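 Two-electrode voltage clamp on Xenopus oocytes injected with cRNA for NR1 plus the named NR2 subunit. Holding potential −60 to −40 mV. Continuous perfusion at 23 °C with 90 NaCl, 0.5 BaCl2, 1 KCl, 0.01 EDTA, 10 HEPES (mM), pH 7.6, with 20 μM glycine present throughout. Concentration–response data from each oocyte fitted to the Hill equation; mean ± SEM of logEC50 and nH.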

A short description of experiment [3]: Displacement of [3H]KAIN from KA receptor in rat cortical synaptosome. Type of experiment: tissue-based, Brain. For orientation: Displacement assays read how much labelled ligand stays bound in the presence of the test substance.
For experiment [4], the target named is Glutamate NMDA receptor; Grin1/Grin2b (Rattus norvegicus, UniProt P35439+Q00960). In words: Activity at rat recombinant NR1/NR2B receptor expressed in Xenopus oocytes assessed as effect on glutamate-induced current by two voltage clamp electrophysiology. Type of experiment: cell-based, Oocyte. The method in brief: as §2
For experiment [5], the target named is Glutamate NMDA receptor; Grin1/Grin2c (Rattus norvegicus) (UniProt P35439+Q00961). As to the kind of experiment: Activity at rat recombinant NR1/NR2C receptor expressed in Xenopus oocytes by two voltage clamp electrophysiology relative to glutamate. Type of experiment: cell-based. The note with it: Oocyte. The method in brief: (§3)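 Two-electrode voltage clamp on Xenopus oocytes injected with cRNA for NR1 plus the named NR2 subunit. Holding potential −60 to −40 mV. Continuous perfusion at 23 °C with 90 NaCl, 0.5 BaCl2, 1 KCl, 0.01 EDTA, 10 HEPES (mM), pH 7.6, with 20 μM glycine present throughout. Concentration–response data from each oocyte fitted to the Hill equation; mean ± SEM of logEC50 and nH. Relative Imax = fitted agonist Imax / maximal glutamate response in the same recording.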

Experiment [6] deals with Glutamate NMDA receptor; Grin1/Grin2b (Rattus norvegicus) (UniProt P35439+Q00960). As to the kind of experiment: Activity at rat recombinant NR1/NR2B receptor expressed in Xenopus oocytes by two voltage clamp electrophysiology relative to glutamate. Type of experiment: cell-based. The note with it: Oocyte. The method in brief: as §3
The target of the next experiment is Glutamate NMDA receptor. In words: Displacement of [3H]CGP39653 from NMDA receptor in rat cortical synaptosome. Type of experiment: tissue-based, Brain.
Experiment [7] addresses Glutamate NMDA receptor; Grin1/Grin2c (Rattus norvegicus, UniProt P35439+Q00961). In words: Activity at rat recombinant NR1/NR2C receptor expressed in Xenopus oocytes assessed as effect on glutamate-induced current by two voltage clamp electrophysiology. Type of experiment: cell-based, Oocyte. The method in brief: as §2
In experiment [8] the target is T1, Glutamate NMDA receptor; Grin1/Grin2a (Rattus norvegicus) (UniProt P35439+Q00959). In words: Activity at rat recombinant NR1/NR2A receptor expressed in Xenopus oocytes by two voltage clamp electrophysiology relative to glutamate. It is filed as cell-based. The note with it: Oocyte. The method in brief:
as §3

For experiment [9], the target named is T1, Glutamate NMDA receptor; Grin1/Grin2a (Rattus norvegicus). Described as §1. It is filed as cell-based. The note with it: Oocyte. The method in brief: as §2
Experiment [10] deals with Ionotropic glutamate receptor NMDA 1/2D (Rattus norvegicus, UniProt P35439+Q62645). As to the kind of experiment: Activity at rat NR1/NR2D receptor expressed in Xenopus oocytes assessed as effect on glutamate-induced current by two voltage clamp electrophysiology. It is filed as cell-based, Oocyte. The method in brief:
as §2

For experiment [11], the target named is Ionotropic glutamate receptor NMDA 1/2D (Rattus norvegicus) (UniProt P35439+Q62645). In words: Activity at rat NR1/NR2D receptor expressed in Xenopus oocytes by two voltage clamp electrophysiology relative to glutamate. Type of experiment: cell-based. To be noted: Oocyte. The method in brief:
as §3

As a reminder, the IC50 is the concentration that gives 50% inhibition. A lower IC50 goes with inhibition by little substance. A word on the EC50: it is the concentration that produces a half-maximal response. The term Ki denotes the equilibrium dissociation constant of an inhibitor or competing ligand from its target. A high value points to lower affinity.

Consider `NC(C(=O)O)c1ccnn1O` (racemic), for which the IC50 in experiment [1] and in experiment [3] was greater than 100 µM throughout. Further, the EC50 was found to be 82 µM in [2], 48 µM in experiment [4] and 54 µM in [7]. The figures for the Imax in experiment [5], in experiment [6] and in [8] were 0.52, 0.58 and 0.45, respectively. The same compound registered a Ki at Glutamate NMDA receptor of 10 µM.
Take `Cc1cnn(O)c1[C@H](N)C(=O)O`: the half-inhibitory concentration (IC50) in experiment [1] and in experiment [3] was greater than 100 µM each time. The Ki at Glutamate NMDA receptor was greater than 100 µM.
For `N[C@H](C(=O)O)c1ccnn1O`, the IC50 in experiment [1] and in experiment [3] was greater than 100 µM in each case. This compound yielded a Ki on Glutamate NMDA receptor greater than 100 µM.
`CCCc1cnn(O)c1[C@@H](N)C(=O)O`: the concentration for half-maximal inhibition (IC50) in experiment [1] and in experiment [3] was greater than 100 µM in each case. Besides, in experiment [4], the EC50 was determined as 63 µM. Moreover, the Imax in experiment [6] is 0.09. This compound returned a Ki on Glutamate NMDA receptor of 6.9 µM.
Take `CC(C)c1cnn(O)c1C(N)C(=O)O` (racemic): the IC50 in experiment [1] and in experiment [3] was greater than 100 µM each time. In addition, at Glutamate NMDA receptor, the Ki stood at 20 µM.
Regarding `N[C@@H](C(=O)O)c1c(Cl)cnn1O`, the EC50 in [4] worked out at 58 µM. Moreover, the Imax in experiment [6] was 0.33. The same compound yielded a Ki at Glutamate NMDA receptor of 2.9 µM.
Take `CCCc1cnn(O)c1[C@H](N)C(=O)O`: the IC50 in experiment [1] and in experiment [3] was greater than 100 µM throughout. The Ki at Glutamate NMDA receptor is greater than 100 µM.
Turning to `CCc1cnn(O)c1[C@@H](N)C(=O)O`, the IC50 in experiment [1] and in experiment [3] was greater than 100 µM each time. The EC50 in experiment [4] was 34 µM. Also, the Imax in experiment [6] was 0.46. The compound further displayed a Ki at Glutamate NMDA receptor of 4.4 µM.
As for `CCCc1cnn(O)c1C(N)C(=O)O` (racemic), the IC50 in experiment [1] and in experiment [3] was greater than 100 µM each time. The outcome in experiment [9] and in experiment [8] was inactive. Besides, the values for the EC50 in experiment [4], in experiment [10] and in experiment [7] were 105 µM, 153 µM and 429 µM, respectively. The figures for the Imax in [5], in [6] and in [11] were 0.22, 0.06 and 0.37, respectively. The compound also returned a Ki on Glutamate NMDA receptor of 14 µM.
For `CC(C)c1cnn(O)c1[C@@H](N)C(=O)O`, the IC50 in [1] and in [3] was greater than 100 µM in each case. At Glutamate NMDA receptor, affinity was put at a Ki of 13 µM.
In the case of `N[C@H](C(=O)O)c1c(Cl)cnn1O`, the IC50 in experiment [1] and in experiment [3] was greater than 100 µM each time. The same compound showed a Ki on Glutamate NMDA receptor of 25 µM.
For the compound `Cc1cnn(O)c1[C@@H](N)C(=O)O`, the IC50 in experiment [1] and in experiment [3] was greater than 100 µM in each case. In addition, in experiment [4], the EC50 amounted to 36 µM. Further, in experiment [6], the Imax is 0.23. On Glutamate NMDA receptor, the Ki turned out to be 2.2 µM.
Consider `N[C@@H](C(=O)O)c1ccnn1O`, for which the IC50 in experiment [1] and in experiment [3] was greater than 100 µM each time. Moreover, the EC50 in [4] stood at 14 µM. Further, in [6], the Imax was found to be 0.61. This compound returned a Ki at Glutamate NMDA receptor of 2.2 µM.
In the case of `CCc1cnn(O)c1[C@H](N)C(=O)O`, the IC50 in [1] and in experiment [3] was greater than 100 µM each time. Further, at Glutamate NMDA receptor, the inhibition constant (Ki) was greater than 100 µM.
In the case of `CC(C)c1cnn(O)c1[C@H](N)C(=O)O`, the IC50 in [1] and in experiment [3] was greater than 100 µM each time. For the same compound, the inhibition constant Ki on Glutamate NMDA receptor is greater than 100 µM.
Consider `CCc1cnn(O)c1C(N)C(=O)O` (racemic), for which the IC50 in [1] and in experiment [3] was greater than 100 µM in each case. Further, the half-maximal effective concentration (EC50) is 47 µM in experiment [2], 68 µM in [4], 43 µM in experiment [10] and 91 µM in experiment [7]. Also, the Imax was 0.52 in [5], 0.45 in experiment [6], 0.7 in experiment [11] and 0.05 in experiment [8]. This compound gave a Ki at Glutamate NMDA receptor of 13 µM.
`CN[C@H](CC(=O)O)C(=O)O` [N-METHYL-D-ASPARTIC ACID (NMDA)]: the EC50 in experiment [2] stood at 75 µM; in experiment [4], 22 µM; in experiment [10], 8.3 µM; in experiment [7] it was 23 µM. Besides, the Imax in experiment [5] was 0.73; in [6], 0.77; in experiment [11] it was 0.8; in [8], 0.9.
As to `Cc1cnn(O)c1C(N)C(=O)O` (racemic), the IC50 in experiment [1] and in [3] was greater than 100 µM throughout. The same compound came in with a Ki at Glutamate NMDA receptor of 22 µM.
For `NC(C(=O)O)c1c(Cl)cnn1O` (racemic), the IC50 in experiment [1] and in experiment [3] was greater than 100 µM throughout. Also, the EC50 in [2] came out at 565 µM; in [4], 149 µM; in [10], 152 µM; in experiment [7], 255 µM. Besides, the Imax in experiment [5] is 0.55; in experiment [6], 0.29; in experiment [11] it was 0.73; in experiment [8], 0.07. The compound further had a Ki on Glutamate NMDA receptor of 2.9 µM.
